Converted amounts (≈) assume the structure as drawn.
What was measured:
Format in all cases: functional
Staphylococcus hominis [1] = experiment: Bactericidal activity against methicillin-resistant coagulase-negative Staphylococcus hominis after 24 hrs by plate counting method; details: for MBC: Staphylococcus hominis, 24 h
[2] = system: Staphylococcus epidermidis; experiment: Antimicrobial activity against methicillin-susceptible coagulase-negative Staphylococcus epidermidis after 24 hrs by broth microdilution method
Outline: (§1)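 Clinical isolates came from blood, body fluids, genital secretions, pus or sputum, identified conventionally or by Vitek. MICs were run by CLSI M7-A6 broth microdilution in Mueller-Hinton broth with 5 × 10^5 CFU/ml inoculum. Agents were twofold serially diluted, starting from 10% DMSO. Drug-free and uninoculated controls were included. Plates were incubated aerobically at 37°C for 24 h; MIC is the lowest concentration giving no visible growth.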

[3] = system: Staphylococcus epidermidis; experiment: Antimicrobial activity against methicillin-susceptible coagulase-negative Staphylococcus epidermidis assessed as susceptible isolates after 24 hrs by broth microdilution method
Staphylococcus aureus [4] = experiment: Antimicrobial activity against methicillin-susceptible Staphylococcus aureus assessed as intermediate resistant isolates after 24 hrs by broth microdilution method
Mammaliicoccus sciuri [5] = experiment: Antimicrobial activity against methicillin-resistant coagulase-negative Staphylococcus sciuri assessed as resistant isolates after 24 hrs by broth microdilution method
[6] = system: Staphylococcus haemolyticus; experiment: Bactericidal activity against methicillin-resistant coagulase-negative Staphylococcus haemolyticus after 24 hrs by plate counting method; details: for MBC: Staphylococcus haemolyticus, 24 h
[7] = system: Staphylococcus epidermidis; experiment: Antimicrobial activity against methicillin-resistant coagulase-negative Staphylococcus epidermidis assessed as susceptible isolates after 24 hrs by broth microdilution method
Mammaliicoccus sciuri [8] = experiment: Antimicrobial activity against methicillin-susceptible coagulase-negative Staphylococcus sciuri assessed as resistant isolates after 24 hrs by broth microdilution method
Staphylococcus simulans [9] = experiment: Antimicrobial activity against methicillin-resistant coagulase-negative Staphylococcus simulans after 24 hrs by broth microdilution method; outline: as §1
Staphylococcus hominis [10] = experiment: Antimicrobial activity against methicillin-susceptible coagulase-negative Staphylococcus hominis assessed as resistant isolates after 24 hrs by broth microdilution method
Staphylococcus hominis [11] = experiment: Antimicrobial activity against methicillin-susceptible coagulase-negative Staphylococcus hominis assessed as susceptible isolates after 24 hrs by broth microdilution method
Staphylococcus simulans [12] = experiment: Antimicrobial activity against methicillin-resistant coagulase-negative Staphylococcus simulans assessed as resistant isolates after 24 hrs by broth microdilution method
Mammaliicoccus sciuri [13] = experiment: Bactericidal activity against methicillin-resistant coagulase-negative Staphylococcus sciuri after 24 hrs by plate counting method; details: for MBC: Mammaliicoccus sciuri, 24 h
Outline: (§2)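 Clinical staphylococcal isolates from patient body fluids, blood, genital secretions, pus or sputum; species by conventional methods or Vitek. Twofold dilutions in Mueller-Hinton broth, inoculum 5 × 10^5 CFU/ml, 37°C aerobic 24 h (CLSI M7-A6 microdilution). About 100 μl from each well without visible growth spread on MHA; 37°C 24 h. MBC = lowest concentration giving no growth on agar.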

Mammaliicoccus sciuri [14] = experiment: Antimicrobial activity against methicillin-resistant coagulase-negative Staphylococcus sciuri assessed as intermediate resistant isolates after 24 hrs by broth microdilution method
Staphylococcus hominis [15] = experiment: Antimicrobial activity against methicillin-resistant coagulase-negative Staphylococcus hominis assessed as intermediate resistant isolates after 24 hrs by broth microdilution method
Staphylococcus simulans [16] = experiment: Antimicrobial activity against methicillin-resistant coagulase-negative Staphylococcus simulans assessed as intermediate resistant isolates after 24 hrs by broth microdilution method
Staphylococcus hominis [17] = experiment: Antimicrobial activity against methicillin-resistant coagulase-negative Staphylococcus hominis assessed as resistant isolates after 24 hrs by broth microdilution method
Staphylococcus hominis [18] = experiment: Antimicrobial activity against methicillin-susceptible coagulase-negative Staphylococcus hominis assessed as intermediate resistant isolates after 24 hrs by broth microdilution method; details: pooled result: one value given for 5 cell lines, strains, targets or settings
Staphylococcus simulans [19] = experiment: Antimicrobial activity against methicillin-resistant coagulase-negative Staphylococcus simulans assessed as susceptible isolates after 24 hrs by broth microdilution method
Staphylococcus aureus [20] = experiment: Antimicrobial activity against methicillin-susceptible Staphylococcus aureus assessed as susceptible isolates after 24 hrs by broth microdilution method
Staphylococcus aureus [21] = experiment: Antimicrobial activity against methicillin-susceptible Staphylococcus aureus after 24 hrs by broth microdilution method; outline: as §1
[22] = system: Staphylococcus epidermidis; experiment: Antimicrobial activity against methicillin-resistant coagulase-negative Staphylococcus epidermidis assessed as resistant isolates after 24 hrs by broth microdilution method
Staphylococcus aureus [23] = experiment: Antimicrobial activity against methicillin-resistant Staphylococcus aureus after 24 hrs by broth microdilution method; outline: as §1
[24] = system: Staphylococcus epidermidis; experiment: Antimicrobial activity against methicillin-susceptible coagulase-negative Staphylococcus epidermidis assessed as resistant isolates after 24 hrs by broth microdilution method
[25] = system: Staphylococcus haemolyticus; experiment: Antimicrobial activity against methicillin-resistant coagulase-negative Staphylococcus haemolyticus assessed as resistant isolates after 24 hrs by broth microdilution method
[26] = system: Staphylococcus epidermidis; experiment: Antimicrobial activity against methicillin-resistant coagulase-negative Staphylococcus epidermidis assessed as intermediate resistant isolates after 24 hrs by broth microdilution method
[27] = system: Staphylococcus epidermidis; experiment: Bactericidal activity against methicillin-resistant coagulase-negative Staphylococcus epidermidis after 24 hrs by plate counting method; details: for MBC: Staphylococcus epidermidis, 24 h
Staphylococcus aureus [28] = experiment: Antimicrobial activity against methicillin-susceptible Staphylococcus aureus assessed as resistant isolates after 24 hrs by broth microdilution method
Mammaliicoccus sciuri [29] = experiment: Bactericidal activity against methicillin-susceptible coagulase-negative Staphylococcus sciuri after 24 hrs by plate counting method; details: for MBC: Mammaliicoccus sciuri, 24 h; outline: as §2
Staphylococcus hominis [30] = experiment: Bactericidal activity against methicillin-susceptible coagulase-negative Staphylococcus hominis after 24 hrs by plate counting method; details: for MBC: Staphylococcus hominis, 24 h; outline: as §2
[31] = system: Staphylococcus haemolyticus; experiment: Antimicrobial activity against methicillin-resistant coagulase-negative Staphylococcus haemolyticus after 24 hrs by broth microdilution method; outline: as §1
Mammaliicoccus sciuri [32] = experiment: Antimicrobial activity against methicillin-susceptible coagulase-negative Staphylococcus sciuri assessed as susceptible isolates after 24 hrs by broth microdilution method
Outline: (§3)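 Clinical isolates from blood, body fluids, pus, sputum or genital secretions, identified conventionally or by Vitek, were tested alongside ATCC 29213 and ATCC 12228 controls. CLSI M7-A6 broth microdilution in Mueller-Hinton broth used twofold dilutions from a 10% DMSO solution and 5 × 10^5 CFU/ml inoculum. Drug-free and uninoculated wells served as controls; incubation was aerobic at 37°C for 24 h. MIC was the lowest concentration with no visible growth.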

[33] = system: Staphylococcus epidermidis; experiment: Bactericidal activity against methicillin-susceptible coagulase-negative Staphylococcus epidermidis after 24 hrs by plate counting method; details: for MBC: Staphylococcus epidermidis, 24 h; outline: as §2
Staphylococcus simulans [34] = experiment: Antimicrobial activity against methicillin-susceptible coagulase-negative Staphylococcus simulans assessed as susceptible isolates after 24 hrs by broth microdilution method; outline: as §3
Staphylococcus aureus [35] = experiment: Antimicrobial activity against methicillin-resistant Staphylococcus aureus assessed as susceptible isolates after 24 hrs by broth microdilution method
Staphylococcus simulans [36] = experiment: Bactericidal activity against methicillin-resistant coagulase-negative Staphylococcus simulans after 24 hrs by plate counting method; details: for MBC: Staphylococcus simulans, 24 h; outline: as §2
Staphylococcus aureus [37] = experiment: Bactericidal activity against methicillin-susceptible Staphylococcus aureus after 24 hrs by plate counting method; details: for MBC: Staphylococcus aureus, 24 h; outline: as §2

## CN[C@H](CC(C)C)C(=O)N[C@H]1C(=O)N[C@@H](CC(N)=O)C(=O)N[C@H]2C(=O)N[C@H]3C(=O)N[C@H](C(=O)N[C@H](C(=O)O)c4cc(O)cc(O)c4-c4cc3ccc4O)[C@H](O)c3ccc(c(Cl)c3)Oc3cc2cc(c3O[C@@H]2O[C@H](CO)[C@@H](O)[C@H](O)[C@H]2O[C@H]2C[C@](C)(N)[C@H](O)[C@H](C)O2)Oc2ccc(cc2Cl)[C@H]1O [VANCOMYCIN]
Staphylococcus hominis [1]
  MBC50: 2 µg/mL (≈ 1.38 µM)
  MBC90: 4 µg/mL (≈ 2.76 µM)
  MBC: 0.5 µg/mL (≈ 0.345 µM)
[2]
  MIC50: 0.25 µg/mL (≈ 0.173 µM)
  MIC90: 1 µg/mL (≈ 0.69 µM)
[3]
  Activity: 100%
Staphylococcus aureus [4]
  Activity: 0%
Mammaliicoccus sciuri [5]
  Activity: 0%
[6]
  MBC50: 2 µg/mL (≈ 1.38 µM)
  MBC90: 4 µg/mL (≈ 2.76 µM)
  MBC: 0.5 µg/mL (≈ 0.345 µM)
[7]
  Activity: 100%
Mammaliicoccus sciuri [8]
  Activity: 0%
Staphylococcus simulans [9]
  MIC: 0.125 µg/mL (≈ 0.0863 µM)
  MIC50: 0.125 µg/mL (≈ 0.0863 µM)
  MIC90: 2 µg/mL (≈ 1.38 µM)
Staphylococcus hominis [10]
  Activity: 0%
Staphylococcus hominis [11]
  Activity: 100%
Staphylococcus simulans [12]
  Activity: 0%
Mammaliicoccus sciuri [13]
  MBC50: 2 µg/mL (≈ 1.38 µM)
  MBC90: 4 µg/mL (≈ 2.76 µM)
  MBC: 0.5 µg/mL (≈ 0.345 µM)
Mammaliicoccus sciuri [14]
  Activity: 0%
Staphylococcus hominis [15]
  Activity: 0%
Staphylococcus simulans [16]
  Activity: 0%
Staphylococcus hominis [17]
  Activity: 0%
Staphylococcus hominis [18]
  Activity: 0%
Staphylococcus simulans [19]
  Activity: 0%
Staphylococcus aureus [20]
  Activity: 100%
Staphylococcus aureus [21]
  MIC50: 0.25 µg/mL (≈ 0.173 µM)
  MIC90: 0.5 µg/mL (≈ 0.345 µM)
[22]
  Activity: 0%
Staphylococcus aureus [23]
  MIC50: 0.5 µg/mL (≈ 0.345 µM)
  MIC90: 0.5 µg/mL (≈ 0.345 µM)
[24]
  Activity: 0%
[25]
  Activity: 0%
[26]
  Activity: 0%
[27]
  MBC50: 2 µg/mL (≈ 1.38 µM)
  MBC90: 4 µg/mL (≈ 2.76 µM)
  MBC: 0.5 µg/mL (≈ 0.345 µM)
Staphylococcus aureus [28]
  Activity: 0%
Mammaliicoccus sciuri [29]
  MBC50: 1 µg/mL (≈ 0.69 µM)
  MBC90: 4 µg/mL (≈ 2.76 µM)
  MBC: 0.125 µg/mL (≈ 0.0863 µM)
Staphylococcus hominis [30]
  MBC50: 1 µg/mL (≈ 0.69 µM)
  MBC90: 4 µg/mL (≈ 2.76 µM)
  MBC: 0.125 µg/mL (≈ 0.0863 µM)
[31]
  MIC: 0.125 µg/mL (≈ 0.0863 µM)
  MIC50: 0.125 µg/mL (≈ 0.0863 µM)
  MIC90: 2 µg/mL (≈ 1.38 µM)
Mammaliicoccus sciuri [32]
  Activity: 100%
[33]
  MBC50: 1 µg/mL (≈ 0.69 µM)
  MBC90: 4 µg/mL (≈ 2.76 µM)
  MBC: 0.125 µg/mL (≈ 0.0863 µM)
Staphylococcus simulans [34]
  Activity: 100%
Staphylococcus aureus [35]
  Activity: 100%
Staphylococcus simulans [36]
  MBC50: 2 µg/mL (≈ 1.38 µM)
  MBC90: 4 µg/mL (≈ 2.76 µM)
  MBC: 0.5 µg/mL (≈ 0.345 µM)
Staphylococcus aureus [37]
  MBC50: 1 µg/mL (≈ 0.69 µM)
  MBC90: 2 µg/mL (≈ 1.38 µM)
  MBC: 0.25 µg/mL (≈ 0.173 µM)

## CC[C@H]1OC(=O)[C@H](C)[C@@H](O[C@H]2C[C@@](C)(OC)[C@@H](O)[C@H](C)O2)[C@H](C)[C@@H](O[C@@H]2O[C@H](C)C[C@H](N(C)C)[C@H]2O)[C@](C)(O)C[C@@H](C)C(=O)[C@H](C)[C@@H](O)[C@]1(C)O [ERYTHROMYCIN]
Staphylococcus hominis [1]
  MBC50: 32 µg/mL (≈ 43.6 µM)
  MBC: 1 µg/mL (≈ 1.36 µM)
[2]
  MIC: 0.5 µg/mL (≈ 0.681 µM)
  MIC50: 0.5 µg/mL (≈ 0.681 µM)
  MIC90: 16 µg/mL (≈ 21.8 µM)
[3]
  Activity: 50%
Staphylococcus aureus [4]
  Activity: 4%
Mammaliicoccus sciuri [5]
  Activity: 74%
[6]
  MBC50: 32 µg/mL (≈ 43.6 µM)
  MBC: 1 µg/mL (≈ 1.36 µM)
[7]
  Activity: 11%
Mammaliicoccus sciuri [8]
  Activity: 27%
Staphylococcus simulans [9]
  MIC50: 16 µg/mL (≈ 21.8 µM)
  MIC90: 32 µg/mL (≈ 43.6 µM)
Staphylococcus hominis [10]
  Activity: 27%
Staphylococcus hominis [11]
  Activity: 50%
Staphylococcus simulans [12]
  Activity: 74%
Mammaliicoccus sciuri [13]
  MBC50: 32 µg/mL (≈ 43.6 µM)
  MBC: 1 µg/mL (≈ 1.36 µM)
Mammaliicoccus sciuri [14]
  Activity: 15%
Staphylococcus hominis [15]
  Activity: 15%
Staphylococcus simulans [16]
  Activity: 15%
Staphylococcus hominis [17]
  Activity: 74%
Staphylococcus hominis [18]
  Activity: 23%
Staphylococcus simulans [19]
  Activity: 15%
Staphylococcus aureus [20]
  Activity: 56%
Staphylococcus aureus [21]
  MIC: 0.5 µg/mL (≈ 0.681 µM)
  MIC50: 0.5 µg/mL (≈ 0.681 µM)
  MIC90: 32 µg/mL (≈ 43.6 µM)
[22]
  Activity: 74%
Staphylococcus aureus [23]
  MIC50: 32 µg/mL (≈ 43.6 µM)
  MIC90: 64 µg/mL (≈ 87.2 µM)
[24]
  Activity: 27%
[25]
  Activity: 74%
[26]
  Activity: 15%
[27]
  MBC50: 32 µg/mL (≈ 43.6 µM)
  MBC: 1 µg/mL (≈ 1.36 µM)
Staphylococcus aureus [28]
  Activity: 40%
Mammaliicoccus sciuri [29]
  MBC50: 2 µg/mL (≈ 2.73 µM)
  MBC: 1 µg/mL (≈ 1.36 µM)
Staphylococcus hominis [30]
  MBC50: 2 µg/mL (≈ 2.73 µM)
  MBC: 1 µg/mL (≈ 1.36 µM)
[31]
  MIC50: 16 µg/mL (≈ 21.8 µM)
  MIC90: 32 µg/mL (≈ 43.6 µM)
Mammaliicoccus sciuri [32]
  Activity: 50%
[33]
  MBC50: 2 µg/mL (≈ 2.73 µM)
  MBC: 1 µg/mL (≈ 1.36 µM)
Staphylococcus simulans [34]
  Activity: 50%
Staphylococcus aureus [35]
  Activity: 0%
Staphylococcus simulans [36]
  MBC50: 32 µg/mL (≈ 43.6 µM)
  MBC: 1 µg/mL (≈ 1.36 µM)
Staphylococcus aureus [37]
  MBC50: 4 µg/mL (≈ 5.45 µM)
  MBC: 1 µg/mL (≈ 1.36 µM)

— ChEMBL document CHEMBL1649231, “In vitro activities of panduratin A against clinical Staphylococcus strains” (2009)
